This is a sample that favours compounds with a hit; in the whole collection about 4.5% have one here.
NS3 helicase inh: inhibitors of HCV NS3 helicase, primary screen, biochemical, Cy5 molecular beacon fluorescence. inhibition, % at 10.9 µM. hit rate 0.56% among 290,000. NS3 helicase DNA unwinding;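 active = inhibition above the mean of all tested compounds plus 3 SD, set per campaign, cut at about 35% in these data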;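 note: 0% = DMSO wells and 100% = thioflavine S control wells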
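Control set: DMSO versus 110 µM thioflavine S; Material: NS3 helicase fragment of HCV; Measured by: Cy5 fluorescence at 0 and 60 min, beacon hairpin quenching; Read-out basis: percent inhibition from t60/t0 fluorescence ratio; Times: reaction time 60 min, 25 °C; Repeats: single replicate; Compound dosing: single dose, 10.9 µM nominal final, DMSO 0.8% final.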
UPR XBP1 act: activators of adaptive XBP1 UPR arm, primary screen, cell-based, CHO-XBP1 luciferase reporter, luminescence, uHTS; hit rate 0.33% among 330,000; activation, % at 20 µM; AID 463104, 2010; IRE1-XBP1 UPR activation; percent of tunicamycin response, DMSO as zero;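 active = versus positive control, 20 µM dose yields 30% or more activation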;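 note: 100% = tunicamycin at 10 µg/mL and 0% = DMSO only wells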
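incubation = overnight seeding at 37 °C, 6 h compound treatment at 37 °C | assay system = CHO-XBP1 cells stably carrying IRE1-XBP1-driven luciferase reporter | input = 1000 cells per well | detection = luciferase luminescence | dosing = single point, 20 µM final compound, 1% DMSO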
CHOP inhibitor: inhibitors of CHOP promoter induction, primary screen, cell-based, unfolded protein response, luciferase reporter; hit rate 3.8% among 220,000; inhibition, % at 10 µM; CHO-K1 CHOP-promoter luciferase, tunicamycin-induced, 15-18 h; AID 2732, 2010;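 active = compounds that reduced the stress-induced luciferase reporter signal by more than about 70% of percent inhibition, limit read from the data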;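 note: 0% = tunicamycin plus vehicle and 100% = wells without tunicamycin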
M18AAP inhibitor: PfM18AAP inhibitors, malaria aminopeptidase, primary screen, biochemical, QFRET, recombinant enzyme; M18 aspartyl aminopeptidase (Plasmodium falciparum 3D7); hit rate 1.2% among 290,000; inhibition, % at 7.35 µM; H-Glu-NHMec fluorogenic cleavage; AID 1822, 2009;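 active = inhibition above the campaign mean inhibition over all tested compounds plus 3 SD, cut at about 28% in these data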;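 note: 0% = plate median of test compound wells and 100% = 2 mM ZnCl2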
UPR CHOP act: activators of apoptotic CHOP UPR arm, primary screen, cell-based, CHO-CHOP luciferase reporter, luminescence, uHTS | hit rate 0.34% among 330,000 | activation, % at 10 µM | AID 449763, 2010 | UPR activation; percent of tunicamycin response over DMSO baseline;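 active = at 10 µM dose, activation of 40% or more, normalized to positive control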;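 note: 100% = tunicamycin at 10 µg/mL and 0% = DMSO alone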
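assay system = CHO CHOP reporter cells | amount = 500 CHO-CHOP cells per well | buffer or medium = F12 with 10% FBS | incubation = 16-18 h cell attachment, then 6 h compound exposure, 37 °C | detection = luminescence read with Steady-Glo | read-out = percent activation relative to tunicamycin control | controls = tunicamycin high control, DMSO low control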
p97 ATPase inh: inhibitors of human p97 ATPase, primary screen, biochemical; hit rate 0.42% among 220,000; recombinant p97 ATPase, Kinase-Glo ATP luminescence, 3 h; inhibition, % at 8 µM; Transitional endoplasmic reticulum ATPase (Homo sapiens), P55072; AID 1481, 2009; in the data active = inhibition above about 15%;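 note: 0% = DMSO vehicle and 100% = wells lacking enzyme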
Target sequence (P55072 whole entry, looked up): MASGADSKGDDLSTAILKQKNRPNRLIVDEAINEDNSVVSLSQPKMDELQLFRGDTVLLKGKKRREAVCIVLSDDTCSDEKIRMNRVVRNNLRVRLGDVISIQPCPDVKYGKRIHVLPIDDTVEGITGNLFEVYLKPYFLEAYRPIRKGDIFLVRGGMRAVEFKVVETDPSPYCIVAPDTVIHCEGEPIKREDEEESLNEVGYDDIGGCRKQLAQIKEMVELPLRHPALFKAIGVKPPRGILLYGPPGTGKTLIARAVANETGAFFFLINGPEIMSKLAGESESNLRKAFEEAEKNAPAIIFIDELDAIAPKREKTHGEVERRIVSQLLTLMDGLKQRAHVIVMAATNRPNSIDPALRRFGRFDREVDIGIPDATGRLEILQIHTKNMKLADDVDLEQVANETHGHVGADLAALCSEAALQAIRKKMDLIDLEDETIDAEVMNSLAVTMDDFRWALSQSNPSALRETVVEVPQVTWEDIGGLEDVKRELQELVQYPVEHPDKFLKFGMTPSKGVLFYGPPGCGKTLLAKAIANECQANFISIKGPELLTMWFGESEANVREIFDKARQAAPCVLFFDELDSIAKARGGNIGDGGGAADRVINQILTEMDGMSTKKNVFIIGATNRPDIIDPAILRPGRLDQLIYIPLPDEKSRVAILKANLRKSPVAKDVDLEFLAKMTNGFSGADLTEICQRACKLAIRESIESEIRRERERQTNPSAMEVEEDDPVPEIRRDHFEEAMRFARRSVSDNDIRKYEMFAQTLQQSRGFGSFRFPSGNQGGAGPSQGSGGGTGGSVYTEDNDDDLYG
The depositor's hits bear a star.

How did N=C1/C(=C\c2ccc(-c3cc(Cl)cc(Cl)c3)o2)C(=O)N=C2SC=C(c3ccccc3)N12 do in these assays?
NS3 helicase inh: 27; UPR XBP1 act: -2; CHOP inhibitor: 5; M18AAP inhibitor: -2; UPR CHOP act: 0; p97 ATPase inh: 7

How did COC(=O)c1ccc(N=NNc2cccc(Br)c2)cc1 do in these assays?
NS3 helicase inh: 5; CHOP inhibitor: 91*; M18AAP inhibitor: 3; p97 ATPase inh: 0

What do the screens show for `CC[N+]1(C)CCC(=C2c3ccccc3CC(=O)c3sccc32)CC1` (stereo unspecified)?
NS3 helicase inh: -8; UPR XBP1 act: -2; CHOP inhibitor: 2; M18AAP inhibitor: 0; UPR CHOP act: -1; p97 ATPase inh: 5

What do the screens show for `Clc1cccc(Cl)c1Cn1cnc2c(N3CCCCCC3)ncnc21`?
NS3 helicase inh: 0; UPR XBP1 act: 11; CHOP inhibitor: 76*; M18AAP inhibitor: -8; UPR CHOP act: 1; p97 ATPase inh: -2

What do the screens show for `O=C(Cc1csc(N2CCOCC2)n1)N/N=C/c1ccc(Cl)cc1Cl`?
NS3 helicase inh: -2; UPR XBP1 act: 2; CHOP inhibitor: 59; M18AAP inhibitor: 1; UPR CHOP act: -1; p97 ATPase inh: -3

How did CCOC(=O)COc1c(Cl)cc(/C=C2\N=C(C)OC2=O)cc1OC do in these assays?
UPR XBP1 act: -2; UPR CHOP act: -2

Results for Cc1nn(CCCC(=O)Nc2cc(Oc3ccccc3)cc([N+](=O)[O-])c2)c(C)c1[N+](=O)[O-] ?
NS3 helicase inh: -3; UPR XBP1 act: -3; CHOP inhibitor: 61; M18AAP inhibitor: 2; UPR CHOP act: -1; p97 ATPase inh: 2

Results for CCc1ccc2c(c1)C(c1ccc([N+](=O)[O-])cc1)=NNC(c1ccc(Br)cc1)=N2 ?
NS3 helicase inh: 3; UPR XBP1 act: 0; CHOP inhibitor: 84*; M18AAP inhibitor: -6; UPR CHOP act: 15; p97 ATPase inh: -1

What do the screens show for `COc1cccc(N(C(=O)CNC(=O)c2ccco2)C(C(=O)NC2CCCC2)c2ccco2)c1` (stereo unspecified)?
NS3 helicase inh: -4; UPR XBP1 act: 1; M18AAP inhibitor: -4; UPR CHOP act: 1

What do the screens show for `CC(NC(=O)CCc1nnc(CCCc2ccccc2)o1)c1ccccc1` (stereo unspecified)?
NS3 helicase inh: -2; UPR XBP1 act: 4; CHOP inhibitor: 8; M18AAP inhibitor: -1; UPR CHOP act: 2; p97 ATPase inh: -1

Results for CCOc1cccc(-c2cc(-c3n[nH]c(=S)n3CC)c3ccccc3n2)c1 ?
NS3 helicase inh: -4; UPR XBP1 act: 4; CHOP inhibitor: 87*; M18AAP inhibitor: 11; UPR CHOP act: 2; p97 ATPase inh: 3

What do the screens show for `CC(C)NC(=O)CCCN1C(=O)c2ccccc2Sc2ncccc21`?
NS3 helicase inh: 9; UPR XBP1 act: -4; M18AAP inhibitor: -12; UPR CHOP act: 0

How did COc1cc(C(=O)Nc2cccc(-c3nc4cc(C)cc(C)c4o3)c2)cc(OC)c1OC do in these assays?
NS3 helicase inh: -8; CHOP inhibitor: 76*; M18AAP inhibitor: -12; p97 ATPase inh: 9

Results for NC(=O)c1ccsc1NC(=O)COC(=O)c1c(F)cccc1Cl ?
UPR XBP1 act: 5; UPR CHOP act: 8

How did Cc1cc(C)n(-c2cc(-n3nc(C)cc3C)ncn2)n1 do in these assays?
NS3 helicase inh: -6; UPR XBP1 act: -1; CHOP inhibitor: 40; M18AAP inhibitor: -8; UPR CHOP act: 1; p97 ATPase inh: 2

Results for Oc1ccccc1Oc1c(F)c(F)nc(N2CCCC2)c1F ?
NS3 helicase inh: 3; UPR XBP1 act: 4; CHOP inhibitor: 94*; M18AAP inhibitor: 3; UPR CHOP act: -1; p97 ATPase inh: 3

From PubChem
